Each structure is given as a SMILES string. Active and inactive are the calls of the source. The rule behind the calls is not given here. Where only a bound is given, the exact number is not on record here.

The test system of data set [1] is Trypanosoma brucei rhodesiense. As to the kind of experiment: Antimicrobial activity against bloodstream form of Trypanosoma brucei rhodesiense STIB900 infected in acute HAT NMRI mouse model assessed as mean day of relapse at 5 mg/kg, ip administered for 4 days. It counts as functional. The conditions noted are these: route intraperitoneal.
For a further data set, the system named is Trypanosoma brucei. As to the kind of experiment: Antimicrobial activity against Trypanosoma brucei GVR35 infected in NMRI mouse late stage model at 20 mg/kg, ip administered for 5 days. Also noted: dose 20 mg/kg. The format is functional, organism-based.
Data set [2] concerns Trypanosoma brucei rhodesiense. As to the kind of experiment: Antimicrobial activity against bloodstream form of Trypanosoma brucei rhodesiense STIB900 infected in acute HAT NMRI mouse model assessed as mean day of relapse at 50 mg/kg, po administered for 4 days. The format is functional.
Data set [3] in a line: Cytotoxicity against rat L6 cells. It counts as cell-based. A digest of the protocol: (§1)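 Alamar blue-based viability assays were run on bloodstream T. b. rhodesiense STIB900 and on rat skeletal myoblast L6 cells. Podophyllotoxin was the reference drug for L6.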
In data set [4] the test system is Trypanosoma brucei rhodesiense. Briefly: Antimicrobial activity against bloodstream form of Trypanosoma brucei rhodesiense STIB900 infected in acute HAT NMRI mouse model assessed as mean day of relapse at 20 mg/kg, ip administered for 4 days. The format is functional. The conditions noted are these: route intraperitoneal. A digest of the protocol:
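Acute-stage mouse model infected with T. b. rhodesiense STIB900, in groups of four mice. Compound was formulated in 100% DMSO and diluted 10-fold in distilled water. It was given on four consecutive days from day 3 post-infection at 0.1 mL/10 g. Three infected mice were left untreated. Parasitaemia was checked in tail-blood smears up to day 60; relapse-free mice were counted as cured. Mean relapse day is the post-infection day of relapse.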

A further data set has as its system Plasmodium falciparum. As to the kind of experiment: Antimicrobial activity against intraerythrocytic stage of Plasmodium falciparum NF54 infected in human erythrocytes by [3H]hypoxanthine incorporation assay. It counts as functional, organism-based. A digest of the protocol:
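Erythrocytic P. falciparum NF54 (chloroquine-sensitive) was tested with a [³H]hypoxanthine incorporation read-out.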

Data set [5] is described as follows: Selectivity ratio of K for 5'-biotin-CGAATTCGTCTCCGAATTCG-3' hairpin DNA (unknown origin) to K for 5'-biotin-CATATATATCCCCATATATATG-3' hairpin DNA (unknown origin).
Data set [6] is described as follows: Binding affinity to 5'-biotin-CGAATTCGTCTCCGAATTCG-3' hairpin DNA (unknown origin) after 5 mins by SPR analysis. Put shortly:
(§2)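 SPR at 25 °C in MES buffer (10 mM MES, 1 mM EDTA, 100 mM NaCl, 0.005% P20, pH 6.25). Biotinylated hairpins were captured on streptavidin chips to about 400 RU, with a blank reference flow cell. A compound dilution series (from 5 mM stocks) was injected at 20 µL/min with 5 min association and 5 min dissociation. Surfaces were regenerated with 200 mM NaCl/10 mM NaOH. Equilibrium constants came from fits to a one- or two-site model.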
For orientation: In SPR one partner is held on a chip, and binding of the other changes the refractive index at the surface.

A short description of data set [7]: Binding affinity to 5'-biotin-CATATATATCCCCATATATATG-3' hairpin DNA (unknown origin) after 5 mins by SPR analysis. Put shortly:
as §2

A short description of data set [8]: Binding affinity to 5'-biotin-CGCGCGCGTTTTCGCGCGCG-3' hairpin DNA (unknown origin) hairpin DNA after 5 mins by SPR analysis. Put shortly: as §2
For data set [9], the system named is Trypanosoma brucei rhodesiense. As to the kind of experiment: Antimicrobial activity against trypomastigote stage of Trypanosoma brucei rhodesiense STIB900 infected in rat L6 cells after 96 hrs by Alamar Blue assay. The format is functional, organism-based. As to conditions: STIB900, L6, 96 h. Put shortly: as §1
On the technique in general: The colour change of resazurin is a common sign of viable cells or microbes.

Data set [10] in a line: Selectivity index, ratio of CC50 for rat L6 cells to IC50 for Trypanosoma brucei rhodesiense. The format is functional. Put shortly: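 Selectivity index was calculated as L6 CC₅₀ divided by the T. b. rhodesiense IC₅₀, both from the Alamar blue assays.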
A short description of data set [11]: Selectivity index, ratio of CC50 for rat L6 cells to IC50 for Plasmodium falciparum NF54.
The test system of the next data set is Mus musculus. As to the kind of experiment: Acute toxicity in NMRI mouse infected with bloodstream form of Trypanosoma brucei rhodesiense STIB900 at 20 mg/kg, ip administered for 4 days. It counts as organism-based. Also noted: dose 20 mg/kg, route intraperitoneal. As to conditions: in vivo, 96 h.

Regarding `N=C(N)Nc1ccc(NC(=O)c2ccc(NC(=N)N)cc2)cc1`, the Time in data set [1] and in data set [2] was greater than 60 days each time. In the data set with Trypanosoma brucei, the outcome was inactive.
On to `CC/N=C(\N)Nc1ccc(NC(=O)c2ccc(N/C(N)=N/CC)cc2)cc1.Cl`, for which the CC50 (usually the concentration giving 50% cytotoxicity) in [3] is 118 µM. For the same molecule, in data set [4], the Time is greater than 60 days. Further, the IC50 (usually the concentration needed to halve the response being measured) turned out to be 232 nM in the data set on Plasmodium falciparum and 9 nM in [9]. Further, the Selectivity ratio in [5] is 1.5. Besides, the K in data set [6] is 8.1 ×10⁵ /M; in data set [7], 5.2 ×10⁵ /M; in [8], less than 1 ×10⁵ /M. The entries for the “Ratio CC50/IC50” value in data set [10] and in data set [11] were 13111 and 509, respectively.
Turning to `N/C(=N\OC1CCCCO1)Nc1ccc(NC(=O)c2ccc(N/C(N)=N/OC3CCCCO3)cc2)cc1` (configuration not stated), in data set [3], half-maximal cytotoxicity (CC50) was put at 160 µM. Also, the IC50 came out at 42600 nM in the data set on Plasmodium falciparum and 51400 nM in [9].
Taken in the same sequence, the figures for `N/C(=N\OCc1ccccc1)Nc1ccc(NC(=O)c2ccc(N/C(N)=N/OCc3ccccc3)cc2)cc1` were 6.6 µM, 2830 nM and 3130 nM.
Consider `C/N=C(\N)Nc1ccc(NC(=O)Nc2ccc(N/C(N)=N/C)cc2)cc1.Cl`, for which the midpoint of cytotoxicity in data set [3], the CC50, lay at 177 µM. Besides, the results for the half-maximal inhibitory concentration (IC50) (with Plasmodium falciparum; in data set [9]) were 192 nM and 264 nM, respectively. The “Ratio CC50/IC50” value in [10] is listed as 670; in data set [11] it was 922.
The molecule `CO/N=C(\N)Nc1ccc(NC(=O)c2ccc(N/C(N)=N/OC)cc2)cc1` had a CC50 in data set [3] of 141 µM. The figures for the IC50 (in the data set on Plasmodium falciparum; in data set [9]) were 7490 nM and 56000 nM, respectively.
Consider `Nc1nc(N)nc(Nc2ccc([As]3SCC(CO)S3)cc2)n1` (configuration not stated) [MELARSOPROL], for which the “Ratio CC50/IC50” value in [10] is listed as greater than 1000.
`N/C(=N\O)Nc1ccc(NC(=O)c2ccc(N/C(N)=N/O)cc2)cc1` had a CC50 in [3] of 100 µM. Besides, the IC50 in the data set on Plasmodium falciparum was 3580 nM; in data set [9], 4880 nM.
In the case of `CC/N=C(\N)Nc1ccc(NC(=O)Nc2ccc(N/C(N)=N/CC)cc2)cc1.Cl`, the half-maximal cytotoxic concentration (CC50) in [3] came out at 116 µM. For the same molecule, the Time in data set [4] was 18.3 days. The values for the IC50 (in the data set on Plasmodium falciparum; in data set [9]) were 397 nM and 90 nM, respectively. The Activity result in the data set on Mus musculus is on record as “Toxic”. Besides, the K in data set [6] turned out to be 0.19 ×10⁵ /M; in data set [7], 0.15 ×10⁵ /M. In addition, the results for the “Ratio CC50/IC50” value in [10] and in data set [11] were 1289 and 292, respectively.
For `CC(C)/N=C(\N)Nc1ccc(NC(=O)c2ccc(N/C(N)=N/C(C)C)cc2)cc1.Cl`, half-maximal cytotoxicity in [3] (CC50) was put at 103 µM. Moreover, in data set [4], the Time was greater than 60 days. The IC50 in the data set on Plasmodium falciparum was 446 nM; in [9], 11 nM. Further, in data set [5], the Selectivity ratio stood at 2.5. Besides, the K in [6] was 9.8 ×10⁵ /M; in data set [7], 4 ×10⁵ /M; in data set [8], less than 1 ×10⁵ /M. Also, the results for the “Ratio CC50/IC50” value in data set [10] and in [11] were 9364 and 231, respectively.
For `CC(C)/N=C(\N)Nc1ccc(NC(=O)Nc2ccc(N/C(N)=N/C(C)C)cc2)cc1.Cl`, the CC50 in [3] worked out at 126 µM. Further, in data set [4], the Time was found to be 10 days. Also, the concentration for half-maximal inhibition (IC50) in the data set on Plasmodium falciparum is 437 nM; in data set [9], 49 nM. Also, in the data set on Mus musculus, the Activity result was “Toxic”. In addition, the figures for the “Ratio CC50/IC50” value in data set [10] and in data set [11] were 2571 and 288, respectively.
The molecule `C/N=C(\N)Nc1ccc(NC(=O)c2ccc(N/C(N)=N/C)cc2)cc1.Cl` returned a CC50 in data set [3] of 173 µM. The IC50 with Plasmodium falciparum came out at 1020 nM; in data set [9] it was 177 nM. For the same molecule, the results for the “Ratio CC50/IC50” value in data set [10] and in data set [11] were 977 and 169, respectively.

For the origin of these results see ChEMBL document CHEMBL3259603, “Antiprotozoal activity and DNA binding of N-substituted N-phenylbenzamide and 1,3-diphenylurea bisguanidines” (Eur J Med Chem, 2014).
